# Screens from PubChem.
# CSC inhib: cancer stem cell viability inhibitors, primary screen, luminescence | cancer stem cell-like cells viability | inhibition, % at 7.5 µM | 300,000 tested, 1.1% active; in the data active means inhibition above about 75%; inconclusive means no clear call, values can overlap the other calls; tested in HMLE shEcad cells
# Beta apoptosis: inhibitors of cytokine-induced beta cell apoptosis, primary screen, luminescence | 300,000 tested, 0.8% active | protection from apoptosis, % (no concentration beside the values) | AID 435005, 2010 | INS-1E cytokine-induced death, ATP luminescence, 48 h; percent of positive-control rescue, neutral wells zero;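 active means Every replicate reaches about 75%, or at least half do and their mean reaches it too, limit read from the data; inconclusive means At least half of replicates reach the limit but their mean does not; inactive means Under half of replicates reach the limit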;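 further: higher means more ATP so stronger rescue from cytokine killing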
# Mdm2-MdmX inh: inhibitors of human Mdm2-MdmX association, primary screen, cell-based, luminescence, split luciferase, SaOS-2, uHTS. SaOS-2 split-luciferase Mdm2/MdmX complementation. AID 485346, 2010. Protein Mdm4 (Homo sapiens) + E3 ubiquitin-protein ligase Mdm2 (Homo sapiens), …. 330,000 tested, 3% active. inhibition, % at 8 µM;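 active means inhibition of at least 50% at 8 µM in the primary screen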
# Target sequence (O15151 whole entry, looked up): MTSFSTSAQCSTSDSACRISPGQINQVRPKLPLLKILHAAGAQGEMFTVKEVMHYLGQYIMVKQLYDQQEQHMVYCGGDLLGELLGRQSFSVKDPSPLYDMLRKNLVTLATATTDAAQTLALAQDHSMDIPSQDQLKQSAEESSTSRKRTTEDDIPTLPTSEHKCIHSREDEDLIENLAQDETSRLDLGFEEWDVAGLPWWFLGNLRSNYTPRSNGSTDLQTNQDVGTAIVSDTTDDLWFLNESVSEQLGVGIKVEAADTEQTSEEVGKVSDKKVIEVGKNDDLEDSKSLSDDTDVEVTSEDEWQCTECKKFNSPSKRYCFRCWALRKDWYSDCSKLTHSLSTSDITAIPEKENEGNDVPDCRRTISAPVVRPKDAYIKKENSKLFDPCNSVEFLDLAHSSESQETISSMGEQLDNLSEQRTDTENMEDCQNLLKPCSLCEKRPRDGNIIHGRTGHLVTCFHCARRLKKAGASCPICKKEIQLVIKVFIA
# Target sequence (Q00987 whole entry, looked up): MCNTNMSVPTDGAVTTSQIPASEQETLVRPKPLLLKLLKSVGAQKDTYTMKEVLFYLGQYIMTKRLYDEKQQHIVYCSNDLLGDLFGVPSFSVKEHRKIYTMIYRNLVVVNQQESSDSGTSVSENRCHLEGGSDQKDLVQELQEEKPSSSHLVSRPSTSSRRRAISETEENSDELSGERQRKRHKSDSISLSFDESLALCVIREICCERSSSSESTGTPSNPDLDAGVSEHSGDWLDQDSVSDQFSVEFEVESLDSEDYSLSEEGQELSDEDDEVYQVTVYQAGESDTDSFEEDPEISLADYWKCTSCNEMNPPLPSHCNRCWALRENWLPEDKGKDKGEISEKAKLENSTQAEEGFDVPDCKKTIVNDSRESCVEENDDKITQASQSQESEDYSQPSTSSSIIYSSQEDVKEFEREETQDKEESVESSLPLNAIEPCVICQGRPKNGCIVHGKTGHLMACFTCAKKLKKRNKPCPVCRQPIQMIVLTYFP
# SKKanGAS inh: S. pyogenes SKKanGAS growth inhibitors in kanamycin, primary screen, streptokinase expression inhibitor project, SKKanGAS strain, BacTiter-Glo luminescence | 300,000 tested, 1.3% active | inhibition, % at 7.5 µM | AID 1662, 2009 | 6 h;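 active means mean replicate score, as percent of positive control median, at least 50; inconclusive means mean below 50 but one replicate at or above 50; inactive means mean and every replicate below 50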;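 further: strain carries kanamycin resistance gene driven by streptokinase promoter and grows in 40 µg/ml kanamycin; loss of luminescence reflects streptokinase promoter inhibition or plain growth inhibition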
# T cruzi inh: inhibitors of intracellular T. cruzi growth, primary screen, luminescence, NIH3T3 host cells; inhibition, % (no concentration beside the values); 300,000 tested, 1.4% active; T. cruzi beta-gal in NIH3T3, 90 h; AID 1885, 2009;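 active means mean inhibition across valid replicates above about 55%, limit read from the data; inconclusive means mean below that limit but half or more replicates reach it; inactive means mean below it, under half of replicates reach it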;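 further: signal also drops with host cell toxicity which is not excluded here; higher percent means less beta-gal luminescence so fewer parasites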
#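 System: mouse NIH/3T3 fibroblasts infected with β-gal-expressing T. cruzi Tulahuen C4 / Input: NIH/3T3 cells, 5,000 per well / Buffer or medium: Low-serum DMEM with 2% FBS / Probe or stimulus: 5000 reporter trypomastigotes per well / Schedule: ≥90 h infection period, 3 h prior cell attachment / Measured by: GalScreen luminescence, 60 min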
# L major viab: Leishmania major promastigote growth inhibition, primary screen | Leishmania major promastigotes, resazurin fluorescence viability | inhibition, % at 10 µM | 200,000 tested, 9% active | AID 1063, 2008; in the data active means inhibition above about 50%;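 further: promastigotes grown with compound for 44 hours at 28 °C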
# A number is an active result; i = inactive; ? = inconclusive; nt = not tested or not shown. An excerpt weighted towards active compounds, which were near 9.4% of everything screened.
SMILES,CSC inhib,Beta apoptosis,Mdm2-MdmX inh,SKKanGAS inh,T cruzi inh,L major viab
O=S(=O)(/C=C/c1ccccc1)N1CCOCC1,i,i,i,i,i,nt
CN(CC(=O)Nc1ccc(F)cc1)C(=O)CN1C(=O)NC2(CCCc3ccccc32)C1=O (stereo not given),nt,i,i,i,i,nt
Clc1cccc(CN2CCN(Cc3nc(CCc4ccccc4)no3)CC2)c1,i,i,i,i,i,64
CCN1CCN(c2cc(C)c3cc(NC(=O)c4cccc(OC)c4)ccc3n2)CC1,i,i,i,i,i,nt
COc1cccc(C2=CC(c3cc(OC)ccc3OC)n3nnnc3N2)c1 (stereo not given),i,i,i,i,i,92
CNCCC1Sc2ccccc2Oc2ccccc21 (stereo not given),i,i,i,i,i,95
COc1ccc(-c2nncnn2)cc1,i,i,i,i,i,97
CC(C)(C)NC(=O)COC(=O)CCC(=O)c1cccs1,i,i,i,i,i,i
O=C(c1cccs1)N1CCN(CCCc2ccccc2)CC1,i,i,i,i,i,96
O=C(NCc1ccco1)/C(=C\c1cccnc1)NC(=O)c1ccccc1F,i,i,i,i,i,52.6
Cc1c(NS(=O)(=O)c2ccc(Cl)c(C(=O)OCC(=O)NCc3ccco3)c2)c(=O)n(-c2ccccc2)n1C,i,i,i,i,i,i
S=C(NCc1ccc(Cl)cc1)NCc1ccccn1,i,i,i,i,nt,i
CN=c1scc(-c2cccs2)n1/N=C/c1ccc(O)c(O)c1O,i,i,i,i,i,i
Cc1cc(Cl)cc(C)c1OCCCCCn1ccnc1,i,i,i,i,i,nt
OCCCc1nc2ccccc2[nH]1,i,i,i,i,i,i
Cc1cccc(C(=O)N/N=C/c2ccc(OC3CSC3)cc2)c1,76,i,i,i,i,i
Cc1cc(C)c(NC(=O)Cn2nnc(C(=O)NCCc3ccccc3)c2N)c(C)c1,i,i,i,i,i,nt
Cc1ccc(C(c2nnnn2Cc2ccccc2)N2CCN(Cc3ccccc3)CC2)cc1 (stereo not given),i,i,i,i,i,92
Cc1ccc(S(=O)(=O)/N=C(/Nc2ccc(O)c(C(=O)O)c2)c2ccccc2)cc1,i,i,i,nt,nt,nt
Cc1c(Cl)cccc1NC(=O)CSc1ncnc2c1cnn2CCO,i,i,i,nt,nt,nt
OC1CCN(c2c3c(nc4cc(-c5cccc(F)c5)nn24)CCCC3)CC1,nt,nt,i,i,i,i
Nc1ccc(N(c2ccccc2)c2ccc(N)cc2)cc1,90,nt,i,i,58,100
CN(Cc1ccccc1)S(=O)(=O)c1ccc2[nH]cc(C(=O)NCC3CCCO3)c(=O)c2c1 (stereo not given),i,nt,i,nt,nt,98.6
Cc1ccc(C)c(C(=O)COC(=O)c2cc(Cl)nc3ccccc23)c1,i,i,i,53.6,i,i
Cc1cc(NS(=O)(=O)c2ccc(NC(=S)NC(=O)c3ccccc3)cc2)no1,i,i,i,i,i,65.7
SMILES,CSC inhib,Beta apoptosis,Mdm2-MdmX inh,SKKanGAS inh,T cruzi inh,L major viab
Cc1cc(NC(=O)CSc2nnc(Cc3cccn3C)n2CCc2ccccc2)no1,i,i,i,nt,nt,i
COc1cccc(C(=O)N/N=C/c2ccc(OC3CSC3)cc2)c1,i,i,i,i,i,i
Cc1ccn2c(=O)nc(SCC(=O)N3N=C(c4cccs4)CC3c3ccc(F)cc3)nc2c1 (stereo not given),i,i,i,i,59,nt
CC1(c2ccccc2)CC(C)(C)N2C(=O)/C(=C3\SC(=S)NC3=O)c3cccc1c32 (stereo not given),105,i,nt,114,i,i
CC[C@H]1OC(=O)[C@H](C)[C@@H](O[C@H]2C[C@@](C)(OC)[C@@H](O)[C@H](C)O2)[C@H](C)[C@@H](O[C@@H]2O[C@H](C)C[C@H](N(C)C)[C@H]2O)[C@](C)(O)C[C@@H](C)C(=O)[C@H](C)[C@@H](O)[C@]1(C)O,i,i,nt,102,i,nt
COCC(C)N=C1NN=C(c2cc(C)n(Cc3ccccc3Cl)c2C)CS1 (stereo not given),i,i,i,i,i,64
NC(=S)N=Nc1ccc(NN=C(N)N)cc1,i,i,i,106,i,nt
c1ccc(COc2ccc(CNCc3cccs3)cc2)cc1,i,i,i,i,i,99
COc1ccc2nc(N3C(=O)CC(Cc4ccc(C)cc4)C3=O)sc2c1 (stereo not given),i,i,i,i,i,76
COc1ccc(C(OCC(O)CNCCc2ccccc2)c2ccc(OC)cc2)cc1 (stereo not given),i,i,nt,i,i,nt
CCOC(=O)c1ccccc1NC(=O)COC(=O)CSC(C)C(=O)Nc1cc(C)on1 (stereo not given),i,nt,i,i,i,nt
CN(c1ccccc1)S(=O)(=O)c1cccc(NC(=O)CSc2nncs2)c1,i,i,i,i,i,72
CCOC(=O)c1sc(NC(=O)/C=C/c2ccccc2)nc1C,i,i,i,i,i,i
O=C1Cc2ccccc2Sc2cc(OCCCN3CCCCC3)ccc21,i,i,i,i,i,100
CC(Sc1nc(N(C)C)nc(N2CCOCC2)n1)C(=O)Nc1ccccc1 (stereo not given),i,nt,i,i,i,62.7
Cc1cc(C(C)(C)C)ccc1OCCN1CCCC1,i,nt,i,i,i,96
CC(C)CN1C(=O)/C(=C(/C#N)C(=O)NC2CCCCC2)c2ccccc21,i,i,i,i,i,97
CC12CCC(=O)C=C1CCC1C2C(=O)CC2(C)C1CC[C@]2(O)C(=O)CO (stereo not given in full),i,nt,i,i,i,nt
COc1cc(C(C[N+](=O)[O-])c2c(N)n(C)c(=O)n(C)c2=O)ccc1O (stereo not given),i,i,i,i,i,73
O=C(CCCCl)NC1=NN(c2ccccc2)C(=O)C1,i,i,nt,nt,nt,i
Cc1nc(SCC(=O)NNC(=O)c2ccc(F)cc2)c2ccccc2n1,i,i,i,nt,nt,nt
CC(=O)Oc1ccc(-c2csc(Nc3ccc(Cl)cn3)n2)cc1,95.1,nt,i,i,i,nt
O=C(NCCCn1ccnc1)c1cc2c(ccc3ccccc32)o1,i,i,i,i,i,i
Cc1cccc(CC(=O)NCCN2CCCCC2)c1,i,i,i,i,i,nt
COc1cc(CN2CCCC(CO)(Cc3cccc(Cl)c3)C2)cc2c1OCO2 (stereo not given),i,i,i,i,55,73
O=C1NC(=O)/C(=C/C(=O)N2CCOCC2)S1,i,i,i,i,i,i
Cc1cnc(CN2CCCC(C(=O)c3ccc4c5c(cccc35)CC4)C2)[nH]1 (stereo not given),i,nt,i,i,i,98.7
CCC(C)c1ccc(NC(=O)c2ccco2)cc1 (stereo not given),i,i,i,i,i,nt
Cc1ccccc1-n1c(SCC(=O)N/N=C/C=C/c2ccccc2[N+](=O)[O-])nc2ccccc2c1=O,?,i,i,i,i,60
